Calls of active or inactive are those of the source. The rule behind the calls is not given here.
Experiments:
[1] = target: Mast/stem cell growth factor receptor Kit (Homo sapiens) (UniProt P10721); experiment: Inhibition of cKIT in human GISTT1 cells assessed as suppression of STAT5 phosphorylation at Y694 up to 10 uM after 2 hrs by Western blot analysis; format: cell-based
[2] = target: Platelet-derived growth factor receptor alpha (Homo sapiens) (UniProt P16234); experiment: Inhibition of PDGFRalpha phosphorylation at Y849 in human GIST882 cells up to 10 uM after 2 hrs by Western blot analysis; format: cell-based
Method in brief: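 Cells were washed in cold PBS, lysed in RIPA and immunoblotted for phospho and total proteins, including pPDGFRα Y849/PDGFRβ Y857 and β-actin.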

[3] = target: Mast/stem cell growth factor receptor Kit (Homo sapiens) (UniProt P10721); experiment: Inhibition of cKIT autophosphorylation at Y703 in human GIST48B cells up to 10 uM after 2 hrs by Western blot analysis; format: cell-based
GIST882 = experiment: Induction of apoptosis in human GIST882 cells assessed as caspase 3 cleavage up to 3 uM after 72 hrs by Western blot analysis; format: functional, cell-based
[4] = target: Mast/stem cell growth factor receptor Kit (Homo sapiens) (UniProt P10721); experiment: Inhibition of cKIT autophosphorylation at Y719 in human GIST48B cells up to 10 uM after 2 hrs by Western blot analysis; format: cell-based
[5] = Tmax in Sprague-Dawley rat plasma at 1 mg/kg, iv; format: ADME, organism-based
Method in brief: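 Male Sprague–Dawley rats, 8 weeks old, six in total, fasted overnight; compound dissolved in 5% DMSO/40% PEG400/55% saline (1 mg/mL dosing solution), given iv or orally. About 0.2 mL jugular blood taken with heparin at 1 min–8 h (iv) or 5 min–24 h (oral); plasma separated at 2–8 °C and stored at −80 °C before analysis.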

[6] = target: Mast/stem cell growth factor receptor Kit (Homo sapiens) (UniProt P10721); experiment: Inhibition of cKIT autophosphorylation at Y823 in human GISTT1 cells up to 10 uM after 2 hrs by Western blot analysis; format: cell-based
[7] = test system: Mast/stem cell growth factor receptor Kit (Homo sapiens), P10721 [V559D]; experiment: Inhibition of Tel-fused cKIT V559D mutant (unknown origin) transfected in mouse BAF3 cells assessed as decrease in cell proliferation after 72 hrs by celltiter-glo/CCK8 assay; format: cell-based
Method in brief: (§1)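 Stable BaF3 lines made by retroviral transduction with mutagenized TEL-KIT MSCV vectors, puromycin selection 48 h, then gradual IL-3 withdrawal until IL-3-independent; grown in RPMI 1640 with 10% FBS. Cells at 1 to 3 × 10⁴ cells/mL exposed to a concentration series for 72 h; viability read by CellTiter-Glo luminescence or CCK-8 absorbance (450/655 nm); GI50 from triplicate testing.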

[8] = test system: Mast/stem cell growth factor receptor Kit (Homo sapiens), P10721 [T670I]; experiment: Inhibition of Tel-fused cKIT T670I mutant (unknown origin) transfected in mouse BAF3 cells assessed as decrease in cell proliferation after 72 hrs by celltiter-glo/CCK8 assay; format: cell-based; method in brief: as §1
[9] = target: Mast/stem cell growth factor receptor Kit (Homo sapiens) (UniProt P10721); experiment: Inhibition of cKIT autophosphorylation at Y719 in human GIST882 cells up to 10 uM after 2 hrs by Western blot analysis; format: cell-based
[10] = Cell cycle arrest in human GISTT1 cells at 0.3 to 3 uM after 24 hrs by propidium iodide/RNase staining based flow cytometric analysis; format: functional
Method in brief: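 Cells were then fixed in 70% cold ethanol at −20 °C overnight, stained with PI/RNase buffer and analysed by flow cytometry.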

[11] = Antiproliferative activity against cKIT dependent human GISTT1 cells assessed as reduction in cell viability after 72 hrs by celltiter-glo/CCK8 assay; format: functional; settings: GISTT1, 72 h
Method in brief: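 Cells were seeded at 1 to 3 × 10⁴ cells/mL with serial compound concentrations and incubated 72 h at 37 °C, 5% CO₂. Viability was read by CellTiter-Glo luminescence or CCK-8 absorbance (450/655 nm). GI50 values are from triplicate testing. GIST-T1 and CHO were grown in DMEM/10% FBS; GIST-882, GIST-48B and MV4-11 in IMDM/10% FBS; other lines in RPMI 1640/10% FBS.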

Mast/stem cell growth factor receptor Kit (Homo sapiens), sequence (P10721 whole entry, the tested form may be a part): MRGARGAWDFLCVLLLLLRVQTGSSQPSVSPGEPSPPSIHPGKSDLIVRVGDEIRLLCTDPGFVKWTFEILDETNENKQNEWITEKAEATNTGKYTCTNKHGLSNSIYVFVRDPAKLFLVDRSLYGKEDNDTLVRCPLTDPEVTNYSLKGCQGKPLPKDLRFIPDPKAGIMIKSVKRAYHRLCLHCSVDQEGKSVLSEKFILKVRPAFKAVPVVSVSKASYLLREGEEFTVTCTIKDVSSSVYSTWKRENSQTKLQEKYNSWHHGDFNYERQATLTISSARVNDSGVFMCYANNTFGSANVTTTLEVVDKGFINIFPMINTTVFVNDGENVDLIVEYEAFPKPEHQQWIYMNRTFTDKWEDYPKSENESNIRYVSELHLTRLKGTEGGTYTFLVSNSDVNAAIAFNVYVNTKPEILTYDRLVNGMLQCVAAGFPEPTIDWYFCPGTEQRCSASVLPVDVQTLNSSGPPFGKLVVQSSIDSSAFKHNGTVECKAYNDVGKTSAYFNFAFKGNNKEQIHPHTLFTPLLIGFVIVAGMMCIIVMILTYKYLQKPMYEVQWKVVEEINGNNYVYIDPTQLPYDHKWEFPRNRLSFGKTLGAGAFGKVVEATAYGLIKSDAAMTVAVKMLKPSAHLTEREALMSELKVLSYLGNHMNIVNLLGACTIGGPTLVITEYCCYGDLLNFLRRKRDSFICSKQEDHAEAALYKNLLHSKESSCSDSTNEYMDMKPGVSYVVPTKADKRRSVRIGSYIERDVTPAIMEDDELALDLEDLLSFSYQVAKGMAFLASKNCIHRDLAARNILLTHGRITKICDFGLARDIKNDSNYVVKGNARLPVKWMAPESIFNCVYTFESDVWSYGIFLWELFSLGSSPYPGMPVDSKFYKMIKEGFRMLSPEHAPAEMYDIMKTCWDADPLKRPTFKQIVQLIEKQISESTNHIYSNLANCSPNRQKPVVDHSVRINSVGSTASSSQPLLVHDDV
Mast/stem cell growth factor receptor Kit (Homo sapiens), P10721 [V559D], sequence (P10721 whole entry V559D, the tested form may be a part): as the sequence (P10721 whole entry, the tested form may be a part) above, with V559D counted along it
Mast/stem cell growth factor receptor Kit (Homo sapiens), P10721 [T670I], sequence (P10721 whole entry T670I, the tested form may be a part): as the sequence (P10721 whole entry, the tested form may be a part) above, with T670I counted along it
Platelet-derived growth factor receptor alpha (Homo sapiens), sequence (P16234 whole entry): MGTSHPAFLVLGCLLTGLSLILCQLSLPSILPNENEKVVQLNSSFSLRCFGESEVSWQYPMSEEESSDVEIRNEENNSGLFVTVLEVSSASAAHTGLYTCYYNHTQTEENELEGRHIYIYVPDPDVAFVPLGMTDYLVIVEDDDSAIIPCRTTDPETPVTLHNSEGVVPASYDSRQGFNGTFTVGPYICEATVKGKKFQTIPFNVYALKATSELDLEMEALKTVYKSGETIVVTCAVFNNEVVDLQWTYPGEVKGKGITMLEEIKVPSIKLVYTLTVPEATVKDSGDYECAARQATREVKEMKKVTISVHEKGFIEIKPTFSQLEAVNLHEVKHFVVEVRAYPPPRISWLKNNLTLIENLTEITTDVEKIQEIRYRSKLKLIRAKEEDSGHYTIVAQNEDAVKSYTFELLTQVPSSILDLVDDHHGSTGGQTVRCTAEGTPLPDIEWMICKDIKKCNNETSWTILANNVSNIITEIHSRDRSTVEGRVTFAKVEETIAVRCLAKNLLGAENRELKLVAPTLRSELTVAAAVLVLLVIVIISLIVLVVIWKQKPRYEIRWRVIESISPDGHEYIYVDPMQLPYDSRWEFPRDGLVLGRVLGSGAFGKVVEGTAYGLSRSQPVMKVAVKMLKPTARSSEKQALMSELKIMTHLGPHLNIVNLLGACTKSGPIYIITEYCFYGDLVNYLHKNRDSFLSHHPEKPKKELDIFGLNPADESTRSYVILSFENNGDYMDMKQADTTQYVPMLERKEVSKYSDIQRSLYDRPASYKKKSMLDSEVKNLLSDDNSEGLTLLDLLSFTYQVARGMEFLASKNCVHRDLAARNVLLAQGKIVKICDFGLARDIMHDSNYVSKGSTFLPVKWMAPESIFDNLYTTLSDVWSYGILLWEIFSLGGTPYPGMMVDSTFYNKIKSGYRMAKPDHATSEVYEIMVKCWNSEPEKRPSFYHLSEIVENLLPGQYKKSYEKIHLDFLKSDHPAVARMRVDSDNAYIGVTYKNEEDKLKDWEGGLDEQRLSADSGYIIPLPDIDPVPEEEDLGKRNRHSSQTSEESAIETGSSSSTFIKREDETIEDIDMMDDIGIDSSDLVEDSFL

Cc1ccc(NC(=O)c2cccc(C(F)(F)F)c2)cc1OC1CCN(C(=O)c2ccncc2)CC1
inhibition [1]: Active | inhibition [2]: Active | inhibition [3]: Active | Activity (GIST882): Active | inhibition [4]: Active | Tmax [5]: 1.02 min | inhibition [6]: Active | GI50 [7]: 40 nM | GI50 [8]: 8240 nM | inhibition [9]: Active | Activity [10]: Active | GI50 [11]: 21 nM

Reference: ChEMBL document CHEMBL3808357, “Discovery of N-(3-((1-Isonicotinoylpiperidin-4-yl)oxy)-4-methylphenyl)-3-(trifluoromethyl)benzamide (CHMFL-KIT-110) as a Selective, Potent, and Orally Available Type II c-KIT Kinase Inhibitor for Gastrointestinal Stromal Tumors (GISTs)” (J Med Chem, 2016)
